PMC3076219 (European journal of immunology, 2009)

How the values were obtained:
CXCR2 [1] = settings: ref [33], [34]; cited from earlier work
neutrophils [2] = assay: Calcium mobilization of neutrophils; type: cell-based, human; settings: ATP 5 µM; for [Ca2+]i time of decline to baseline: fMLF 100 nM, CXCL8 10 nM, Fig. 3A
CXCR1 [3] = assay: CXCR1 surface expression on neutrophils, flow cytometry; type: cell-based, human; settings: 3h; for CXCR1 surface expression, chemokine treated: 1 nM, 5 nM, 10 nM (50 nM), Fig. 2E-G; for CXCR1 down-regulation at higher dose: 50 nM
Method in brief: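 Human blood neutrophils were isolated by dextran sedimentation and Ficoll (>95% CD16+) and held at 5×10^6/mL in RPMI 1640 with 1% FBS. They were treated 3h with a dose series (test peptide 1–10 µM; chemokines 1, 5, 10, 50 nM) or with 5 µM for 0.5–3h. Cells were blocked in 10% human serum and stained with anti-CXCR1-APC/anti-CXCR2-FITC or anti-P2X7-FITC, plus anti-CD16. Read-out was flow cytometry GMFI.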

CXCR2 [4] = assay: CXCR2 surface expression on neutrophils, flow cytometry; type: cell-based, human; settings: 3h; for CXCR2 surface expression, chemokine treated: 1 nM, 5 nM, 10 nM (50 nM), Fig. 2E-G
CXCR1 [5] = assay: Calcium mobilization in HEK293/CXCR1 cells; type: cell-based, human; settings: Indo-1; Fig. 7A-B
Method in brief: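 CXCR1-transfected HEK293 cells were loaded with 5 µM Indo-1-AM in 5 µM pluronic F-127/PBS for 30 min at RT. They were washed in cold PBS, spun at 200 × g for 10 min at 4 °C and suspended in PBS with calcium and magnesium. Stimulation followed baseline recording. Flow cytometric [Ca2+]i was read as the 405:485 nm emission ratio with 351 nm excitation. Three independent experiments.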

CXCR2 [6] = assay: Confocal analysis of CXCR2 internalization in neutrophils; type: cell-based, human; settings: 37°C
Method in brief: (§1)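 Neutrophils came from citrated donor blood by dextran sedimentation and Ficoll gradient. […] Cells were fixed in 2% paraformaldehyde, permeabilised with saponin and blocked with human serum. Anti-CXCR1 or anti-CXCR2 mAb (4°C), then Alexa 488 anti-mouse IgG, DAPI mount, confocal imaging; three independent experiments.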

neutrophils [7] = assay: Cross-desensitization of calcium mobilization of neutrophils; type: cell-based, human; settings: for cross-desensitization of response to fMLF by LL-37, CXCL7, CXCL1: data not shown
CXCR2 [8] = assay: CXCR2 surface expression on monocytes; type: cell-based, human; settings: Supporting information Fig. 2
CXCR1 [9] = assay: Confocal analysis of CXCR1 internalization in neutrophils; type: cell-based, human; settings: 37°C
Method in brief: as §1

CXCR1 [10] = settings: ref [33], [34]; cited from earlier work
CXCR2 [11] = assay: Calcium mobilization in HEK293/CXCR2 cells; type: cell-based, human; settings: Indo-1; Fig. 7A-B
Method in brief: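 They were washed in cold PBS, pelleted at 200 × g for 10 min at 4 °C, and resuspended in PBS with Ca/Mg. […] [Ca2+]i was read as the 405:485 nm ratio by flow cytometry, gating on living cells.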

P2X7 = P2X7 receptor blockers; monocytes; ref [14]; cited from earlier work
monocytes [12] = assay: Migration of monocytes, 24-well Transwell; type: cell-based, human; settings: LL-37 5 µM, CXCL1 50 nM, WKYMVm 5 µM, ATP 50 µM, BzATP 50 µM; 90 min, 37°C; Fig. 7F
Method in brief: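 CFSE-labelled monocytes or THP-1 cells (5 µM, 5 min RT) at 2×10^6/mL in phenol-red-free RPMI 1640 with 1% FBS went in the Transwell upper chamber (3-µm pores). Stimuli in the lower chamber included CXCL1 50 nM, WKYMVm 5 µM and ATP/BzATP 50 µM. Cells were used with or without 20 min preincubation with 10 µM CXCR2 antagonist. Incubation at 37 °C lasted 90 min for monocytes and 2 h for THP-1. Lower-well cells were read at 495 nm against a standard curve, in quadruplicate.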

THP-1 cells = assay: Calcium mobilization in THP-1 cells; type: cell-based; settings: THP-1; Fig. 7C
Method in brief: (§2)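 Peripheral blood monocytes (kit-isolated from PBMC, CD14-checked) or THP-1 cells at 10^7/mL were loaded with 5 µM Indo-1-AM for 7 min at 37 °C, then held 10 min at RT and washed in cold PBS. Cells were run at 2×10^6/mL in KRP (PBS, 1.5 mM CaCl2, 1.5 mM MgSO4). After baseline they got a first stimulus, then a second. Flow cytometry used 351 nm excitation and the 405:485 nm ratio, gating live cells. Three independent experiments.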

[13] = system: 125I-CXCL8 specific binding sites on neutrophils (CXCR1/2); assay: Competition with 125I-CXCL8 for binding to neutrophils; set-up: species or system human; settings: 1.25 nM 125I-CXCL8, 2h on ice, triplicate, dose-dependent, Fig. 5B
[14] = system: CXCR1 transfected HEK293 cells; assay: Secondary necrosis of CXCR1 transfected HEK293 cells; type: cell-based; settings: Supporting information Fig. 4
[15] = system: CXCR2 transfected HEK293 cells; assay: Secondary necrosis of CXCR2 transfected HEK293 cells; type: cell-based; settings: Supporting information Fig. 4
monocytes [16] = assay: Calcium mobilization in monocytes; type: cell-based, human; settings: ATP or WKYMVm first, then LL-37; Fig. 7D
Method in brief: as §2

[17] = fMLF 50 nM, 100 nM, 200 nM, Fig. 2A
[18] = LL-37 5 µM or CXCL8 50 nM, 1 h, Fig. 8
[19] = CXCL7 50 nM or CXCL1 50 nM, 60 min, data not shown
[20] = ATP 30 µM, 300 µM, 3000 µM, Fig. 2C

CXCL3: CXC chemokine
affinity for CXCR2 (CXCR2 [1]): high affinity

fMLF [reference compound]
[Ca2+]i time of decline to baseline (neutrophils [2]): ≤ 200 s
CXCR1 surface expression (CXCR1 [3]; [17]): caused down-regulation of both CXCR2 and CXCR1 expression with similar kinetics
CXCR2 surface expression (CXCR2 [4]; [17]): caused down-regulation of both CXCR2 and CXCR1 expression with similar kinetics

CXCL8: recombinant human chemokine that binds both CXCR1/2
affinity for CXCR2 (CXCR2 [1]): high affinity
calcium mobilization in CXCR1 transfected HEK293 cells (CXCR1 [5]): gave a response
CXCR2 translocation (internalization) (CXCR2 [6]; [18]): translocation of both CXCR1 and CXCR2 to the cytoplasm
cross-desensitization of response to CXCL1 (neutrophils [7]; CXCL8 10 nM first, CXCL1 10 nM 160 s later, Fig. 4C): completely blocked
cross-desensitization of response to CXCL7 (neutrophils [7]; CXCL8 10 nM first, CXCL7 10 nM 160 s later, Fig. 4B): completely blocked
cross-desensitization of response to LL-37 (neutrophils [7]; CXCL8 10 nM first, LL-37 5 µM 160 s later, Fig. 4A): completely blocked
cross-desensitization of response to fMLF (neutrophils [7]; CXCL8 10 nM first, fMLF 100 nM 160 s later, Fig. 4D): failed to cross-sensitize fMLF stimulation
[Ca2+]i time of decline to baseline (neutrophils [2]): less than 100 s
CXCR1 surface expression, chemokine treated (CXCR1 [3]): significantly down-regulated both CXCR1 and CXCR2
CXCR2 down-regulation on monocytes (CXCR2 [8]): down-regulate CXCR2
CXCR2 surface expression, chemokine treated (CXCR2 [4]): significantly down-regulated both CXCR1 and CXCR2
CXCR1 translocation (internalization) (CXCR1 [9]; [18]): translocation of both CXCR1 and CXCR2 to the cytoplasm
affinity for CXCR1 (CXCR1 [10]): high affinity
calcium mobilization in CXCR2 transfected HEK293 cells (CXCR2 [11]): weak but similar patterns of calcium mobilization

Nc1ncnc2c1ncn2[C@@H](C=O)O[C@@H](C=O)COP(=O)(O)OP(=O)(O)OP(=O)(O)O [oxATP]
block of LL-37-induced release of IL-1β (P2X7): did not completely block the release of IL-1β

Nc1ncnc2c1ncn2[C@@H]1O[C@H](COP(=O)(O)OP(=O)(O)OP(=O)(O)O)[C@@H](OC(=O)c2ccc(C(=O)c3ccccc3)cc2)[C@H]1O [BzATP]
stimulation of migration of monocytes (monocytes [12]): only LL-37 stimulated migration of monocytes
CXCR2 down-regulation on monocytes (CXCR2 [8]): but not ATP or BzATP, all down-regulate CXCR2
block of LL-37 induced calcium mobilization by ATP / BzATP (THP-1 cells): not BzATP was able to partially block

CXCL1: recombinant human chemokine, predominantly CXCR2 specific
maximum competition of 125I-CXCL8 binding ([13]; 2×10^6 cells): around 50%
displacement of 125I-CXCL8 [13]: partly displace
affinity for CXCR2 (CXCR2 [1]): high affinity
calcium mobilization in CXCR1 transfected HEK293 cells (CXCR1 [5]): only CXCL8 gave a response
CXCR2 translocation (internalization) (CXCR2 [6]; [19]): caused only CXCR2 receptor translocation to the cytoplasm
cross-desensitization of response to fMLF by LL-37, CXCL7, CXCL1 (neutrophils [7]): do not cross-sensitize fMLF stimulation
generation of secondary necrotic cells, HEK293/CXCR1 [14]: not with CXCL1
generation of secondary necrotic cells, HEK293/CXCR2 [15]: not with CXCL1
stimulation of migration of monocytes (monocytes [12]): only LL-37 stimulated migration of monocytes
CXCR1 down-regulation at higher dose (CXCR1 [3]): down-regulate CXCR1 at higher doses
CXCR1 surface expression, chemokine treated (CXCR1 [3]): down-regulated CXCR2 but not CXCR1
CXCR2 down-regulation on monocytes (CXCR2 [8]): down-regulate CXCR2
CXCR2 surface expression, chemokine treated (CXCR2 [4]): down-regulated CXCR2 but not CXCR1 in a limited dose-dependent manner
CXCR1 translocation (internalization) (CXCR1 [9]; [19]): caused only CXCR2 receptor translocation to the cytoplasm
calcium mobilization in CXCR2 transfected HEK293 cells (CXCR2 [11]): weak but similar patterns of calcium mobilization

CXCL2: CXC chemokine
affinity for CXCR2 (CXCR2 [1]): high affinity

CXCL5: CXC chemokine
affinity for CXCR2 (CXCR2 [1]): high affinity

CN([C@@H](Cc1ccc(OS(=O)(=O)c2cccc3cnccc23)cc1)C(=O)N1CCN(c2ccccc2)CC1)S(=O)(=O)c1cccc2cnccc12 [KN62]
block of LL-37-induced release of IL-1β (P2X7): did not completely block the release of IL-1β

CXCL6: CXC chemokine
affinity for CXCR2 (CXCR2 [1]): high affinity
affinity for CXCR1 (CXCR1 [10]): high affinity

Nc1ncnc2c1ncn2[C@@H]1O[C@H](COP(=O)(O)OP(=O)(O)OP(=O)(O)O)[C@@H](O)[C@H]1O [ATP, reference compound]
cross-desensitization of LL-37 response by ATP (neutrophils [7]; ATP first, then LL-37, Supporting information Fig. 3A-B): unable to block calcium mobilization stimulated by LL-37 in neutrophils
[Ca2+]i time of decline to baseline (neutrophils [2]): ≤ 200 s
calcium flux response in the absence of extracellular Ca2+ (neutrophils [2]; PBS without calcium and magnesium, LL-37 5 µM, WKYMVm 5 µM, Fig. 3C): only the WKYMVm peptide is capable of generating a calcium flux response
stimulation of migration of monocytes (monocytes [12]): only LL-37 stimulated migration of monocytes
CXCR1 surface expression (CXCR1 [3]; [20]): no down-regulation of either CXCR1 or CXCR2
CXCR2 down-regulation on monocytes (CXCR2 [8]): but not ATP or BzATP, all down-regulate CXCR2
CXCR2 surface expression (CXCR2 [4]; [20]): no down-regulation of either CXCR1 or CXCR2
cross-block of LL-37 stimulated calcium mobilization in monocytes (monocytes [16]): neither ATP nor WKYMVm cross-block LL-37 stimulated calcium mobilization
block of LL-37 induced calcium mobilization by ATP / BzATP (THP-1 cells): able to partially block

B1: CXCL7: recombinant human chemokine, rather CXCR2 specific (protein, UniProt P02775 59-128, looked up)
Neutrophil-activating peptide …: AELRCMCIKTTSGIHPKNIQSLEVIGKGTHCNQVEVIATLKDGRKICLDPDAPRIKKIVQKKLAGDESAD
modifications: Neutrophil-activating peptide 2
affinity for CXCR2 (CXCR2 [1]): high affinity
CXCR2 translocation (internalization) (CXCR2 [6]; [19]): caused only CXCR2 receptor translocation to the cytoplasm
cross-desensitization of response to fMLF by LL-37, CXCL7, CXCL1 (neutrophils [7]): do not cross-sensitize fMLF stimulation
CXCR1 down-regulation at higher dose (CXCR1 [3]): down-regulate CXCR1 at higher doses
CXCR1 surface expression, chemokine treated (CXCR1 [3]): less discriminatory towards CXCR2 compared to LL-37
CXCR1 translocation (internalization) (CXCR1 [9]; [19]): caused only CXCR2 receptor translocation to the cytoplasm
